Source: PubChem BioAssay (several laboratories)
Dynein cargo inh – inhibitors of GR-EGFP nuclear translocation, primary screen, dynein cargo transport inhibitor project, imaging, high-content, 3617.4 mouse cells | test concentration mostly 20 µM; stimulated with dexamethasone, 1 µM; stronger effect = lower value | z-score, hits read low | 220,000 compounds, 0.47% hits | AID 1381, 2008;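 active = plate z-score of nuclear minus cytoplasmic receptor signal below a set negative limit, without overly bright fluorescence or cell loss, cut at about -3.5 in these data, passing the limit was not always enough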;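 also: z-score of nuclear minus cytoplasmic ring GR-EGFP intensity difference per well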
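Buffer or medium: Induction medium lacking tetracycline, stripped serum | Also added: Dexamethasone agonist, 1.0 µM final, for 30 min | Timing: 48 h induction, 1 h compound, 30 min dex at 37 °C | Detection: Formaldehyde fixation, Hoechst nuclear stain, 10x automated fluorescence imaging | Measure: Nuclear versus cytoplasmic GR-EGFP signal, averaged per well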
bCat nuc transl – modulators of beta-catenin nuclear translocation, primary screen, imaging, HeLa cells, immunofluorescence, high-content | nuclear translocation activity, % at 5 µM | 190,000 compounds, 0.3% hits | AID 1665, 2009;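 active = nuclear translocation activity above 50% at 5 µM, with a well cell count of 50 or more; inconclusive = wells under 50 cells across six images, flagged as toxic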;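 also: per-cell ratio of nuclear to cytoplasmic median beta-catenin stain intensity; plate controls were DMSO negative control for no effect and GSK-3 inhibitor IX positive control for full effect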
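Signal – beta-catenin immunofluorescence imaging with DAPI · Test system – human HeLa cell line · Dosing – 5 µM primary single dose, 0.1% DMSO, 0.02–20 µM confirmation series · Measure – % activation, nuclear-to-cytoplasmic median beta-catenin signal ratio per cell · Incubation – 24 h compound exposure at 37°C, 5% CO2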
Rad51 HR inh – human RAD51 strand exchange inhibitors, primary screen, biochemical, fluorescence. DNA repair protein RAD51 homolog 1 (Homo sapiens), Q06609. hRad51 DNA strand exchange, fluorescence dequenching. inhibition, % at 10 µM. 200,000 compounds, 0.085% hits;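 active = inhibition above 40% at the single screening dose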;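 also: 0% = DMSO control wells and 100% = blanks with heterologous ssDNA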
Target sequence (Q06609 whole entry, looked up): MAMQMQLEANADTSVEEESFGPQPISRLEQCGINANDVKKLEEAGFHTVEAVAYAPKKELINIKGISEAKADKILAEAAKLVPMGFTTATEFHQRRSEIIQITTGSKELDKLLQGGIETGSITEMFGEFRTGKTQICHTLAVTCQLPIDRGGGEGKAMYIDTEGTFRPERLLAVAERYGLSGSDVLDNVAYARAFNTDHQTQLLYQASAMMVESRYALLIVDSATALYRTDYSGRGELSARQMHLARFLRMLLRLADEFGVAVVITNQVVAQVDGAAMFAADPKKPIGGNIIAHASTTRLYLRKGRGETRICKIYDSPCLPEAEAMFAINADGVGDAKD
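Test system – preformed human Rad51 ssDNA filaments · Reagent – Donor/quencher-labelled 47-bp dsDNA substrate · Incubation – 37 °C 15-min filament assembly, 30-min compound preincubation, 15-min exchange · Signal – FRET fluorescence dequenching, excitation 485 nm, emission 520 nm · Read-out – percent inhibition from fluorescence, normalised to plate control and blank means · Benchmarks – plate control and blank wells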
MT stabilize HCS – microtubule stabilizers in HeLa cells, primary screen, imaging, high-content imaging | HeLa tubulin immunostaining HCS, 24 h; share of cells brighter than vehicle mean+2SD | % tubulin-high responders, % at 10 µM | 200,000 compounds, 0.83% hits | AID 2205, 2009;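 active = plate Z-score above 3 for both tubulin-high and condensed-nucleus cell shares, with cell loss under 80%, at 10 µM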;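 also: anti alpha tubulin signal scored within the nucleus-defined area of each cell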
TbHK1 inh – Trypanosoma brucei hexokinase 1 inhibitors, primary screen, biochemical, G6PDH-coupled NADH absorbance, MLSCN library; 220,000 compounds, 0.11% hits; inhibition, % at 10 µM; hexokinase 1 [Trypanosoma brucei]; recombinant TbHK1, G6PDH-coupled NADH A340;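 active = inhibition of 50% or more in the single-dose primary screen; inactive = inhibition below 50%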
The depositor's hits bear a star; i = inactive; ? = inconclusive; . = no result shown. This is a sample that favours compounds with a hit; in the whole collection about 1.5% have one here.

SMILES	Dynein cargo inh	bCat nuc transl	Rad51 HR inh	MT stabilize HCS	TbHK1 inh
CC(=O)Cc1nsc(NC(=O)c2ccc(-c3cc(Cl)ccc3Cl)o2)n1	0.67	132*	6	26*	-33
CC(C)C[C@H](NC(=O)c1[nH]cnc1C(=O)N[C@H](C)c1ccccc1)C(=O)OCc1ccccc1	-0.63	0	-5	2	-1
COC(=O)c1cc(=O)n(CCc2ccccc2)c(=Nc2ccc(F)cc2)s1	-3.3	-1	-1	4	-4
COc1ccccc1N1CCN(C(=O)c2oc3cc(C)cc(C)c3c2C)CC1	-0.02	1	2	25*	-6
N#C/C(=C\c1ccc(Cl)c([N+](=O)[O-])c1)c1ccccn1	-1.6	80*	-1	66	-14
COC(Cn1cc(C)c(=O)[nH]c1=O)OC	-0.082	0	4	2	-10
Cc1ccc(-n2c(SCc3nc4ccccc4[nH]3)nnc2-c2ccncc2)cc1	-0.3	-3	.	2	-3
Cc1cc(C)c(CSc2ncnc3nc[nH]c23)c(C)c1	0.59	56*	3	2	0
O=[N+]([O-])c1ccc(/C=C/C2=NN(c3ccccc3)C(c3ccco3)C2)cc1 (stereo unspecified)	-5.5	.	i	8	2
COn1c(-c2ccccc2)nc2ccc(Cl)cc21	0.081	0	-5	3	6
CCN(CC)CCCNC1=C(Cl)C(=O)c2ccccc2C1=O	-1.9	1	.	43*	-3
Cc1cc(NS(=O)(=O)c2ccc(NC(=O)CCN3C(=O)c4ccccc4C3=O)cc2)no1	-0.61	1	-3	2	-1
Cn1c(C2CCCCC2)nc2c1c(=O)[nH]c(=O)n2Cc1ccccc1	0.95	-6	-11	2	-6
COc1ccc(N2CCN(C(=O)CSc3nnc(C)c(=O)[nH]3)CC2)cc1	1.3	1	0	2	-6
Cc1ccc(NC(=O)NNC(=O)Cn2nc(-c3ccccc3)c(-c3ccccc3)c(C#N)c2=O)cc1	-0.46	0	-8	27*	-10
Cc1ccc(S(=O)(=O)N/N=C\c2ccccc2OCc2ccccc2)cc1	0.42	.	4	25*	1
Cc1ccccc1-n1c(SCC(=O)N/N=C/c2sccc2C)nc2ccccc2c1=O	1.3	0	4	14*	36
COc1cccc(-c2nn(C)c3sc(C(=O)N4CCN(c5ccccn5)CC4)cc23)c1	0.99	0	-3	13*	-12
Cc1cc(C)c2cc(CN(CCO)Cc3nnnn3Cc3ccccc3)c(=O)[nH]c2c1	-0.44	-7	-6	3	-23
CCOc1ccccc1NC(=O)Cn1nnc(C(=O)NCc2ccco2)c1N	-0.2	.	.	25*	40
N#C/C(=C\c1cccn1-c1ccccc1)C(=O)NC1CCCCC1	0.12	3	-1	30*	-14
CC1(C)Cc2nc3sc4c(=O)n(CC(=O)NCc5ccccc5)cnc4c3cc2CO1	-0.043	.	1	34*	-1
CCS(=O)(=O)c1ccc(O)c(NC(=O)Nc2ccc(C(C)(C)C)cc2)c1	-0.38	1	.	.	-3
CC(=O)Nc1cc(OC(C)=O)c2nonc2c1OC(C)=O	-5.1*	3	1	35	-10
Cc1ccc(C(=O)N/C(=C\c2cccs2)C(=O)NCc2cccnc2)cc1	-0.38	0	4	5	-11
SMILES	Dynein cargo inh	bCat nuc transl	Rad51 HR inh	MT stabilize HCS	TbHK1 inh
CN1CCN(CC(=O)N2N=C(c3cccs3)CC2c2ccco2)CC1 (stereo unspecified)	-0.44	4	.	9	-7
CCn1c(SCC(=O)N/N=C/c2ccc(C)s2)nc2ccccc21	0.31	46	10	20*	-23
CC1=CC(C)(C)N(S(=O)(=O)c2ccc(F)cc2)c2ccc(C)cc21	-0.32	33	3	24*	5
CCN(CC)CCN(C(=O)CCOc1ccccc1)c1nc2c(F)cc(F)cc2s1	1.6	0	5	5	-1
Cc1ccc(NC(=S)N/N=C/c2c(Cl)cccc2Cl)c(C)c1	0.64	99*	8	13*	4
CC(OC(=O)c1ccc(Cl)nc1)C(=O)NC(C)(C)C (stereo unspecified)	0.28	-2	-9	2	-2
CCOc1ccccc1NC(=O)CC1Nc2cc(C)c(C)cc2NC1=O (stereo unspecified)	-1.4	.	-8	23*	-20
CCOCCCNC(=O)c1cc2sc(Cl)cc2n1CC	0.33	.	1	14*	3
COc1ccc(-c2cc(=O)oc3cc(OC(C)C(=O)O)ccc23)cc1 (stereo unspecified)	-0.49	1	-4	2	-34
CC(C)(C)OC(=O)N[C@@H](Cc1ccccc1)c1nnc(SCC(N)=O)o1	-0.39	0	5	.	-10
CCOc1c(OC)cccc1C1CC(=O)Nc2cc3c(cc21)OCCO3 (stereo unspecified)	0.47	7	7	22*	-3
Cc1ccc(C)c(S(=O)(=O)N2CCN(CC(=O)Nc3ccc4c(c3)OCCO4)CC2)c1	0.02	1	-8	1	-6
O=c1cc(N2CCN(c3ccc(F)cc3)CC2)[nH]c(=O)n1C1CCCCC1	0.93	2	3	27*	3
CCC1=Nc2cc(C(=O)NCCCOC)ccc2Sc2ccccc21	0.23	.	1	25*	-12
CCOC(=O)Nc1ccc2nc3n(c(=O)c2c1)CCCCC3	0.42	0	-2	4	-6
Cc1cc2cc(C)c3nnc(SCC(=O)NCc4ccc5c(c4)OCO5)n3c2cc1C	-0.23	.	1	1	-6
O=C(N/N=C/c1cc([N+](=O)[O-])ccc1O)NC12CC3CC(CC(C3)C1)C2	-0.13	-1	-19	4	-8
COc1ccc(NC(=O)/C(Cl)=C(/Cl)S(=O)Cc2ccccc2Cl)cn1 (stereo unspecified)	-5*	-4	3	21	9
O=C(N/N=C/c1cccc(Cl)c1Cl)Nc1ccccc1	0.59	-3	-6	1	-16
Cc1cc(Br)ccc1NC(=O)CNC(=O)Cn1ncc(Cl)c(Cl)c1=O	-1.1	-2	.	3	-3
COc1cc(/C=N/Nc2ccccc2[N+](=O)[O-])ccc1OC(=O)c1ccccc1F	-0.3	-3	7	7	-20
CN(C)c1ccc(/C=C/c2ccc3ccccc3[n+]2C)cc1	-0.58	0	12	32	-15
Cc1cc(C(F)(F)F)nc(NCc2cccnc2)n1	-0.57	-1	-7	2	79*
